Reference: ChEMBL document CHEMBL1124270, “Quinolone antibacterial agents. Synthesis and structure-activity relationships of 8-substituted quinoline-3-carboxylic acids and 1,8-naphthyridine-3-carboxylic acids” (1988)
≈ marks a conversion by molar mass, not a printed value.

What was measured:
Format in all cases: functional
Escherichia coli [1] = assay: Minimum concentration needed to produce linear DNA at an intensity relative to oxolinic at 10 ug/mL in Escherichia coli H560 in vitro.
In short: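 DNA gyrase cleavage test, run as previously described: end point is the lowest drug level (µg/mL) that yields linear DNA at a band intensity matching oxolinic acid at 10 µg/mL. Values come from duplicate or triplicate experiments and are stated as accurate to ±50%.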

Escherichia coli [2] = assay: Minimum inhibitory concentration against Escherichia coli H560 in vitro.
Escherichia coli [3] = assay: Minimum inhibitory concentration against Escherichia coli vogel in vitro.
Enterobacter cloacae = assay: Minimum inhibitory concentration against Enterobacter cloacae HA 2646 in vitro.
Klebsiella pneumoniae = assay: Minimum inhibitory concentration against Klebsiella pneumoniae MGH-2 in vitro.
Mus musculus [4] = assay: In vivo potency against Escherichia coli vogel using mouse protection assay when given perorally; details: po, read-out: PD50
Mus musculus [5] = assay: In vivo potency against Escherichia coli vogel using mouse protection assay when given subcutaneously; details: sc, read-out: PD50
Staphylococcus aureus [6] = assay: In vivo potency against Staphylococcus aureus using mouse protection assay following p.o. administration.; details: po, read-out: PD50
Staphylococcus aureus [7] = assay: In vivo potency against Staphylococcus aureus using mouse protection assay following s.c. administration.; details: sc, read-out: PD50
Streptococcus pneumoniae [8] = assay: In vivo potency against Streptococcus pneumoniae using mouse protection assay following p.o. administration.; details: po, read-out: PD50
Pseudomonas aeruginosa = assay: Minimum inhibitory concentration against Pseudomonas aeruginosa UI-18 in vitro.
Providencia rettgeri = assay: Minimum inhibitory concentration against Providencia rettgeri H1771 in vitro.
Streptococcus pyogenes = assay: Minimum inhibitory concentration against Streptococcus pyogenes C203 in vitro.
Streptococcus pneumoniae [9] = assay: Minimum inhibitory concentration against Streptococcus pneumoniae SV-1 in vitro.
Staphylococcus aureus [10] = assay: Minimum inhibitory concentration against Staphylococcus aureus H228 in vitro.
Staphylococcus aureus [11] = assay: Minimum inhibitory concentration against Staphylococcus aureus UC-76 in vitro.
Enterococcus faecalis = assay: Minimum inhibitory concentration against Streptococcus faecalis MGH-2 in vitro.
Streptococcus pneumoniae [12] = assay: In vivo potency against Streptococcus pneumoniae using mouse protection assay following s.c. administration.; details: sc, read-out: PD50
Mus musculus [13] = assay: In vivo potency against Staphylococcus aureus using mouse protection assay when given orally; details: po, read-out: PD50
Mus musculus [14] = assay: In vivo potency against Streptococcus pneumoniae using mouse protection assay when given orally; details: po, read-out: PD50

Row | SMILES | DNA cleavage conc (gyrase) (Escherichia coli [1]) [µg/mL] | MIC (Escherichia coli [2]) [µg/mL] | MIC (Escherichia coli [3]) [µg/mL] | MIC (Enterobacter cloacae) [µg/mL] | MIC (Klebsiella pneumoniae) [µg/mL] | ED50 (Mus musculus [4]) [mg/kg] | ED50 (Mus musculus [5]) [mg/kg] | ED50 (Staphylococcus aureus [6]) [mg/kg] | ED50 (Staphylococcus aureus [7]) [mg/kg] | ED50 (Streptococcus pneumoniae [8]) [mg/kg] | MIC (Pseudomonas aeruginosa) [µg/mL] | MIC (Providencia rettgeri) [µg/mL] | MIC (Streptococcus pyogenes) [µg/mL] | MIC (Streptococcus pneumoniae [9]) [µg/mL] | MIC (Staphylococcus aureus [10]) [µg/mL] | MIC (Staphylococcus aureus [11]) [µg/mL] | MIC (Enterococcus faecalis) [µg/mL] | ED50 (Streptococcus pneumoniae [12]) [mg/kg] | ED50 (Mus musculus [13]) [mg/kg] | ED50 (Mus musculus [14]) [mg/kg]
1 | CN(C)CC1CCN(c2nc3c(cc2F)c(=O)c(C(=O)O)cn3C2CC2)C1 (configuration not stated) | 0.75 | 0.05 (≈ 0.134 µM) | 0.05 (≈ 0.134 µM) | 0.1 (≈ 0.267 µM) | 0.2 (≈ 0.534 µM) | 2 | 1 | 31 | 27 | 7 | 0.4 (≈ 1.07 µM) | 0.8 (≈ 2.14 µM) | 0.1 (≈ 0.267 µM) | 0.05 (≈ 0.134 µM) | 0.1 (≈ 0.267 µM) | 0.05 (≈ 0.134 µM) | 0.2 (≈ 0.534 µM) | 7 |  | 
2 | CCNCC1CCN(c2c(F)cc3c(=O)c(C(=O)O)cn(C4CC4)c3c2F)C1 (configuration not stated) [PD-117558] | 0.25 | 0.025 (≈ 0.0639 µM) | 0.05 (≈ 0.128 µM) | 0.1 (≈ 0.255 µM) | 0.1 (≈ 0.255 µM) | 4 | 1 | 59 | 40 | 3 | 0.4 (≈ 1.02 µM) | 0.2 (≈ 0.511 µM) | 0.025 (≈ 0.0639 µM) | 0.025 (≈ 0.0639 µM) | 0.025 (≈ 0.0639 µM) | 0.006 (≈ 0.0153 µM) | 0.025 (≈ 0.0639 µM) | 2 |  | 
3 | CCNCC1CCN(c2nc3c(cc2F)c(=O)c(C(=O)O)cn3C2CC2)C1 (configuration not stated) | 0.75 | 0.05 (≈ 0.134 µM) | 0.1 (≈ 0.267 µM) | 0.2 (≈ 0.534 µM) | 0.1 (≈ 0.267 µM) | 7 | 1 | 62 | 15 | 16 | 0.8 (≈ 2.14 µM) | 0.8 (≈ 2.14 µM) | 0.1 (≈ 0.267 µM) | 0.1 (≈ 0.267 µM) | 0.1 (≈ 0.267 µM) | 0.05 (≈ 0.134 µM) | 0.1 (≈ 0.267 µM) | 6 |  | 
4 | Cl.Cl.NC1CCN(c2cc3c(cc2F)c(=O)c(C(=O)O)cn3C2CC2)C1 (configuration not stated) | 0.1 | 0.006 | 0.025 | 0.025 | 0.1 | 3 | 0.5 | 49.5 |  | 43 | 0.1 | 0.1 | 0.1 | 0.05 | 0.1 | 0.025 | 0.1 | 4 |  | 
5 | CN(C)CC1CCN(c2cc3c(cc2F)c(=O)c(C(=O)O)cn3C2CC2)C1 (configuration not stated) | 0.75 | 0.1 (≈ 0.268 µM) | 0.1 (≈ 0.268 µM) | 0.1 (≈ 0.268 µM) | 0.2 (≈ 0.536 µM) | 4 | 2 | 47 | 26 | 18 | 1.6 (≈ 4.28 µM) | 0.4 (≈ 1.07 µM) | 0.2 (≈ 0.536 µM) | 0.1 (≈ 0.268 µM) | 0.1 (≈ 0.268 µM) | 0.1 (≈ 0.268 µM) | 0.2 (≈ 0.536 µM) | 9 |  | 
6 | CC(C)NCC1CCN(c2c(F)cc3c(=O)c(C(=O)O)cn(C4CC4)c3c2F)C1 (configuration not stated) | 2.8 | 0.05 (≈ 0.123 µM) | 0.1 (≈ 0.247 µM) | 0.2 (≈ 0.493 µM) | 0.2 (≈ 0.493 µM) | 6 | 1 | 42 | 12 | 7 | 1.6 (≈ 3.95 µM) | 0.4 (≈ 0.987 µM) | 0.05 (≈ 0.123 µM) | 0.05 (≈ 0.123 µM) | 0.05 (≈ 0.123 µM) | 0.013 (≈ 0.0321 µM) | 0.025 (≈ 0.0617 µM) | 2 |  | 
7 | NCC1CCN(c2nc3c(cc2F)c(=O)c(C(=O)O)cn3C2CC2)C1 (configuration not stated) | 0.5 | 0.025 (≈ 0.0722 µM) | 0.1 (≈ 0.289 µM) | 0.1 (≈ 0.289 µM) | 0.1 (≈ 0.289 µM) | 17 |  |  |  |  | 0.2 (≈ 0.577 µM) | 0.4 (≈ 1.15 µM) | 0.025 (≈ 0.0722 µM) | 0.1 (≈ 0.289 µM) | 0.2 (≈ 0.577 µM) | 0.006 (≈ 0.0173 µM) | 0.025 (≈ 0.0722 µM) |  | 55 | 100
8 | O=C(O)c1cn(C2CC2)c2cc(N3CCNCC3)c(F)cc2c1=O [CIPROFLOXACIN] |  | 0.025 (≈ 0.0754 µM) |  |  | 0.1 (≈ 0.302 µM) | 1 | 0.3 | 25 | 5 | > 100 | 0.4 (≈ 1.21 µM) | 0.1 (≈ 0.302 µM) | 0.8 (≈ 2.41 µM) | 1.6 (≈ 4.83 µM) | 3.1 (≈ 9.36 µM) | 0.2 (≈ 0.604 µM) | 0.8 (≈ 2.41 µM) | 19 |  | 
9 | CNCC1CCN(c2c(F)cc3c(=O)c(C(=O)O)cn(C4CC4)c3c2F)C1 (configuration not stated) | 0.25 | 0.006 (≈ 0.0159 µM) | 0.05 (≈ 0.132 µM) | 0.025 (≈ 0.0662 µM) | 0.05 (≈ 0.132 µM) | 2 |  |  |  |  | 0.2 (≈ 0.53 µM) | 0.2 (≈ 0.53 µM) | 0.006 (≈ 0.0159 µM) | 0.006 (≈ 0.0159 µM) | 0.025 (≈ 0.0662 µM) | 0.013 (≈ 0.0344 µM) | 0.013 (≈ 0.0344 µM) |  | 22 | 2
